DNMT1 block: blocks human DNA methyltransferase DNMT1. 360,000 tested, 0.83% active. P26358. DNMT1 molecular beacon, Hinp1I cleavage, fluorescence. inhibition (reported as % activation of signal), % at 10 µM; in the data active means inhibition above about 50%
NadD block: NadD (S. aureus) enzyme inhibition; purified NadD enzyme, colorimetric absorbance read-out; inhibition, % at 20 µM; 360,000 tested, 0.78% active; in the data active means inhibition above about 26%
LMPTP block: blocks human LMPTP phosphatase; recombinant LMPTP-A, OMFP fluorogenic substrate, fluorescence intensity; inhibition, % at 20 µM; 360,000 tested, 0.22% active;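 active means compounds that cut the enzyme signal by at least half of the control window in the single-dose screen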;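 further: plate controls were DMSO wells with enzyme plus substrate for no effect and substrate without enzyme for full effect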
Target sequence (P24666 whole entry, looked up): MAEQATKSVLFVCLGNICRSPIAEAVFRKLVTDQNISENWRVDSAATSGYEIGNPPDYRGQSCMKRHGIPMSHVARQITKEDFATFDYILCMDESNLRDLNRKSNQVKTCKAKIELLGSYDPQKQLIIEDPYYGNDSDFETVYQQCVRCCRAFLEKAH
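material = LMPTP-A | quantity = 0.625 nM enzyme | reagent = OMFP substrate, 400 µM final | buffer or medium = Bis-Tris pH 6.0, DTT, detergent | detection = endpoint fluorescence intensity from OMFP dephosphorylation | dosing = single 20 µM dose | read-out basis = % inhibition relative to no-enzyme and uninhibited control wells | control set = no-enzyme and uninhibited controls | timing = 50 min at room temperature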
SUMO1 PPI mod: SUMO1-SIM interaction modulation. AID 602429. SUMO1 binding to a labelled peptide, TR-FRET, 1 h. inhibition, % at 20 µM. P63165. 360,000 tested, 0.33% active; in the data active means inhibition above about 37%
Target sequence (P63165 whole entry, looked up): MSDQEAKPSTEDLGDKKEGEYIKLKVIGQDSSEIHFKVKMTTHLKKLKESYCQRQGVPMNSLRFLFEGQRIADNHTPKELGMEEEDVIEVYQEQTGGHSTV
Scp1 inh: Scp-1 (human) phosphatase inhibition. AID 493091. 340,000 tested, 0.88% active. Q9GZU7. Recombinant Scp1, phosphopeptide, malachite green phosphate absorbance. inhibition, % at 20 µM;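 active means inhibition above about 50% at 20 µM, limit read from the data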;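 further: plate controls were DMSO wells with enzyme for no effect and wells lacking enzyme for full effect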
Target sequence (Q9GZU7 76-261 limits assumed): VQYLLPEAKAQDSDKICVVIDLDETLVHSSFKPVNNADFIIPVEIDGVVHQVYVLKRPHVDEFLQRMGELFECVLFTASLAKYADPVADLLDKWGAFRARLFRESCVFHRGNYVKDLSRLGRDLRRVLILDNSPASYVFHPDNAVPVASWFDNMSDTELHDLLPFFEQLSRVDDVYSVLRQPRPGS
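Test system: SCP-1 phosphatase catalytic domain, residues 76-261 | Compound dosing: One concentration, 20 µM, with 1.0% DMSO | Schedule: 45 min room-temperature reaction, 5 min colour, 30 min stabiliser | Detection: Absorbance at 630 nm | Read-out basis: % inhibition of SCP-1 phosphate liberation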
STEP inh: inhibitors of human striatal-enriched phosphatase STEP; P54829; recombinant STEP, OMFP fluorogenic substrate, fluorescence; inhibition, % at 20 µM; 360,000 tested, 0.25% active;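 active means inhibition at 20 µM, scaled per plate between control wells, above about 37%, limit read from the data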;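 further: 0% = DMSO with enzyme and substrate and 100% = substrate only without enzyme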
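System: STEP phosphatase, cell-free reaction; Buffer or medium: Bis-Tris pH 6.0 buffer with DTT, detergent; Incubation: 20 min at room temperature, dark; Measured by: fluorescence, 480/540 nm.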
Scp-1 conf: confirmation of human Scp-1 phosphatase inhibitors; shares compounds with Scp1 inh; recombinant SCP-1 catalytic domain, phosphate release, malachite green absorbance; inhibition, % at 20 µM; 2,500 tested, 61% active;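 further: plate controls were DMSO with enzyme for no effect and buffer wells lacking enzyme for full effect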
MG interference: colorimetric interference in Scp-1 counter-screen; AID 540313; shares compounds with Scp1 inh; apparent inhibition (interference), % at 20 µM; 2,500 tested, under 10 active; Colorimetric interference counterscreen, malachite green absorbance 630 nm;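 further: compounds added after enzyme reaction finished so only phosphate colour detection is probed; plate controls were DMSO wells with completed Scp-1 reaction for no effect and substrate wells lacking enzyme for full effect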
Scp-1 Tm shift: binds human Scp-1, shifting its melting temperature; shares compounds with Scp1 inh; AID 540329; thermal shift relative to vanadate control, % at 40 µM; 1,500 tested, 25% active; Recombinant SCP1, Sypro Orange thermal shift Tm;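 active means substances whose mean melting-temperature shift, as a percentage of the reference inhibitor's shift, reaches about 5.3%, limit read from the data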;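 further: 0% = Tm of DMSO wells and 100% = Tm with sodium orthovanadate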
An asterisk follows results filed as active; / = no result shown. Only some compounds are listed: those with a hit (about 2.3% of all), similar ones and a draw of the others.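 How the source made its calls, unless noted: active means inhibition of at least 30% at 20 µM; inactive means the rest.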

SMILES	DNMT1 block	NadD block	LMPTP block	SUMO1 PPI mod	Scp1 inh	STEP inh	Scp-1 conf	MG interference	others
Cc1ccc([C@@H]2CC=C(C(=O)O)[C@H](c3cccc(F)c3)N2S(=O)(=O)c2ccccc2C)cc1	5.1	2.9	0.1	9.8	-4.2	2.0	/	/
COc1cc(CN2C[C@@H](CO)O[C@@H](n3cnc4c(N5CCCC5)ncnc43)C2)cc(OC)c1OC	1.9	3.8	2.9	-2.9	/	-0.2	/	/
O=C(C[C@H]1C[C@H](C(=O)N2CCOCC2)[C@@]2(CCC3CCCC3)c3[nH]c4cc(-c5ccco5)ccc4c3CCN2C1=O)NCc1cccc(C(F)(F)F)c1	-26.7	23.2	3.6	1.8	-4.0	-0.3	/	/
NC(=O)C(CC(=O)O)NC(=O)[C@@H]1CCCNc2c(I)cc([N+](=O)[O-])cc2C(=O)N[C@@H](CO)C(=O)N[C@@H](Cc2ccc(O)cc2)C(=O)N1 (some centres undefined)	10.3	8.6	-0.2	-7.3	62.5*	3.0	42.8*	-12.6	Scp-1 Tm shift=9.8*
Cc1cc(C)c(C(=O)O)c(CC(C)(C)C(=O)O)c1	9.1	0.4	0.6	3.3	-7.2	2.2	/	/
O=c1c2ccccc2oc2nc(-c3ccco3)n(Cc3ccccc3)c(=O)c12	8.2	7.2	2.1	-17.5	50.1*	1.5	55.7*	-0.8	Scp-1 Tm shift=-0.7
Nc1cc([N+](=O)[O-])ccc1N1C(=O)CCCC1=O	15.9	-7.9	1.8	-7.8	63.5*	3.9	49.1*	-8.2	Scp-1 Tm shift=-16.2
COc1ccc(OCCOC(=O)c2ccc(F)c(S(=O)(=O)N3CCOCC3)c2)cc1	0.2	-8.8	-0.1	-1.4	-4.9	-1.1	/	/
COc1ccc(N2CC(NS(=O)(=O)c3ccc(F)cc3)CC2=O)cc1 (centres undefined)	-1.7	0.2	-0.4	0.0	-4.9	-0.8	-8.4	-10.6
O=C1c2ccccc2-c2onc3c(N4CCN(CCO)CC4)cc(N4CCN(C(=O)c5ccco5)CC4)c1c23	-18.9	23.9	11.5	55.8*	5.8	5.0	/	/
CCOc1ccccc1OCC(=O)NCc1ccco1	19.1	-1.9	-0.7	4.2	58.2*	-1.5	59.9*	-17.3	Scp-1 Tm shift=-0.9
COc1ccc(S(=O)(=O)N2CCOCC2)cc1NC(=O)COC(=O)C1CC1C (centres undefined)	3.4	1.5	-2.7	3.4	-2.5	-0.5	/	/
O=C(CN1C(=O)c2cccnc2Oc2ccc(Cl)cc21)NC1CCCCC1	-0.1	-0.5	0.0	-2.9	3.4	-3.1	/	/
CSc1ccccc1NC(=O)c1cc2ncc(Br)cn2n1	21.9	-1.1	2.1	-4.7	60.0*	3.0	50.3*	-12.8	Scp-1 Tm shift=-2.8
Cc1ccccc1C(=O)NNC(=O)c1ccc2nc[nH]c2c1	0.7	-3.7	1.5	7.2	24.6	0.1	/	/
CCOC(=O)[C@@H]1[C@H]2COc3cc(OC)ccc3[C@@H]2N2C(=O)N(c3ccc(Br)cc3)C(=O)[C@]12C	0.6	-1.2	2.8	1.4	52.9*	1.2	-23.8	-12.8
Fc1ccc2cnc(-c3ccccc3)c(-c3cccc(C(F)(F)F)c3)c2c1	10.6	6.5	2.5	0.0	64.6*	0.0	6.3	-6.0
CCC(=O)c1ccc(OCC(=O)Nc2cc(S(=O)(=O)N3CCCCC3)ccc2N2CCN(CC)CC2)cc1	-0.4	-2.4	-1.8	8.7	106.4*	-0.5	-17.5	-14.2
CC1CCC(C(C)C)C(OCC[N+](C)(C)C)C1 (centres undefined)	5.4	10.8	-2.7	2.3	58.3*	-1.7	-9.9	-10.1
Cc1ccc2cc(CN(CC3CCCO3)C(=O)c3cccs3)c(=O)[nH]c2c1 (centres undefined)	1.5	0.9	-0.8	-2.9	-3.8	0.9	/	/
NC(=O)c1c(NC(=O)c2ccco2)sc2c1CCC2	10.3	2.9	0.3	7.9	-8.0	-0.6	/	/
CS(=O)(=O)c1ccc(-c2sc3cc4c(cc3c2C(=O)NN2CCOCC2)OCO4)cc1	5.5	24.0	-0.7	-18.4	100.6*	-1.3	85.8*	-6.5	Scp-1 Tm shift=-19.6
C[N+]1(CC(=O)OCCCc2ccccc2)CCOCC1	1.7	5.2	-2.2	-0.9	99.6*	-4.9	80.5*	-17.5	Scp-1 Tm shift=-9.7
CCOc1cc(/C=N/NC(=O)CSc2nnc(C)s2)ccc1OCc1ccccc1Cl	-6.4	-2.5	1.5	-4.1	77.9*	-0.5	36.9*	-19.7	Scp-1 Tm shift=-6.5
Cc1ccc(S(=O)(=O)N2CCN(C(=O)c3cccc(-n4cccc4)c3)CC2)cc1	31.9	1.1	5.5	11.2	85.6*	4.5	43.4*	-5.2	Scp-1 Tm shift=-0.4
SMILES	DNMT1 block	NadD block	LMPTP block	SUMO1 PPI mod	Scp1 inh	STEP inh	Scp-1 conf	MG interference	others
Cc1ccc(C)c(-n2c(-c3ccc(Br)cc3)csc2=NC(=O)c2ccccc2F)c1	-1.7	19.3	3.4	-163.1	1.4	5.3	/	/
O=C(O)Cc1ccc(S(=O)(=O)N2CCCC2)s1	67.0*	-0.6	2.0	9.7	93.3*	18.3	57.6*	-21.6	Scp-1 Tm shift=-0.1
CC(c1ccccc1)N1C(=O)/C(=C/c2ccncc2)SC1=S (centres undefined)	0.5	-9.0	-0.4	-12.1	-10.9	1.9	/	/
Cc1ccc(-c2ccc(C#N)c(=O)n2CC(=O)N(C)C)cc1	2.2	-1.7	0.3	-3.7	-8.1	-6.7	/	/
COc1ccc(C(CNC(=O)C(=O)NC2CCCC2)N2CCN(C)CC2)cc1 (centres undefined)	0.5	-7.6	0.9	-4.5	-6.9	-1.0	/	/
CCOC(=O)c1ccc(NC(=O)COc2cc3oc(=O)c(CC(C)O)c(C)c3cc2Cl)cc1 (centres undefined)	-8.0	-2.7	0.8	10.6	25.4	2.4	/	/
COc1ccccc1NC(=O)Nc1nc(CC(=O)N2CCN(c3ccccc3OC)CC2)cs1	-2.4	8.6	1.4	3.7	1.2	-1.5	/	/
CS(=O)(=O)C1=NSC2=NC(=O)/C(=C\c3cccn3-c3ccc(Cl)cc3)C(=N)N21	1.8	17.1	19.8	4.0	82.7*	95.2*	78.8*	-20.0	Scp-1 Tm shift=-36.0
CCCCn1c(N)c(N(CC(C)C)C(=O)c2cc(-c3ccco3)nc3ccccc23)c(=O)[nH]c1=O	21.4	8.6	7.4	4.2	27.5	0.0	/	/
CCOc1cc2[nH]c(=S)n(Cc3ccc(C(=O)NCCCN(CC)CC)cc3)c(=O)c2cc1OCC	-0.8	-5.0	-0.1	11.3	59.1*	-1.1	-13.1	-10.9
CC(C)CSc1n[nH]c(=S)s1	2.6	11.3	6.8	-1.2	4.3	1.6	/	/
CC1CC(C)CN(C(=O)COC(=O)/C=C/c2ccco2)C1 (centres undefined)	34.5	-3.7	4.8	-16.6	59.0*	14.7	47.9*	-17.8	Scp-1 Tm shift=-20.5

Screens deposited in PubChem by Sanford-Burnham Center for Chemical Genomics.
